Measurements published in ChEMBL document CHEMBL1125923, “New dibenzothiadiazepine derivatives with antidepressant activities” (J Med Chem, 1991).

Assays:
Mus musculus [1] = assay: Compound was evaluated after 24 hr for physostigmine induced lethality upon oral administration 60 min before intraperitoneal injection of physostigmine (0.9 mg/kg) in mice at 25 mg/kg; type: ADME, organism-based; design: dose 25 mg/kg, route oral; conditions: in vivo
How it was run: (§1)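 Male Swiss albino mice, 20–22 g; compound given orally 60 min before physostigmine 0.9 mg/kg ip. Lethality scored 24 h after physostigmine injection and expressed as % of group dying. Groups of 8–20 mice; significance vs vehicle by χ2.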

Mus musculus [2] = assay: Rectal temperature of mice treated with compound in apomorphine (16 mg/kg injected sc 30 min before temp. recording) after its oral administration at 400 mg/kg, 0.5 hr before rectal temperature measurement; type: functional
How it was run: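 Screening in male Swiss albino mice (20–22 g): 400 mg/kg compound orally; apomorphine 16 mg/kg sc 30 min before recording. Rectal temperature read at 0.5, 2, 4 h after dosing; value reported at time of peak activity (generally 0.5 h). Groups of 8–20 mice; standard errors 1–3% of mean.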

Mus musculus [3] = species: Mus musculus; assay: Dose of compound required to reduce apomorphine-induced hypothermia by 50% in mice by hypothermia (Apo 16)test; type: functional
How it was run: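 Male Swiss albino mice, 20–22 g; apomorphine 16 mg/kg sc 30 min before rectal temperature recording. Compound given orally, tested at time of peak activity (0.5–2 h). […] Groups of 8–20 mice.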

Mus musculus [4] = assay: Dose required to reduce reserpine induced hypothermia was measured after sc administration of reserpine at 2.5 mg/kg, 18 hr before the rectal-temperature recording in mice; type: functional; design: unit: mg/kg; conditions: reserpine 2.5 mg/kg sc; route oral
How it was run: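 Male Swiss albino mice, 20–22 g; reserpine 2.5 mg/kg sc 18 h before rectal temperature recording. Compound given orally at time of peak activity, generally 0.5 h before recording. Groups of 8–20 mice.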

[5] = Dose of compound required in mg/kg to induce lethality in 50% of mice after 14 days; type: ADME, organism-based; conditions: mouse, in vivo
How it was run: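 Male Swiss albino mice, 20–22 g, dosed orally; deaths followed for up to 2 weeks (14 days) after administration. Groups of 8–20 mice.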

Mus musculus [6] = assay: Compound was evaluated after 24 hr for physostigmine induced lethality upon oral administration 60 min before intraperitoneal injection of physostigmine (0.9 mg/kg) in mice at 200 mg/kg; type: ADME, organism-based; design: dose 200 mg/kg, route oral; conditions: in vivo; how it was run: as §1
Mus musculus [7] = assay: Compound was evaluated after 24 hr for physostigmine induced lethality upon oral administration 60 min before intraperitoneal injection of physostigmine (0.9 mg/kg) in mice at 400 mg/kg; type: ADME, organism-based; design: dose 400 mg/kg, route oral; conditions: in vivo; how it was run: as §1
Mus musculus [8] = assay: Compound was evaluated after 24 hr for physostigmine induced lethality upon oral administration 60 min before intraperitoneal injection of physostigmine (0.9 mg/kg) in mice at 600 mg/kg; type: ADME, organism-based; design: dose 600 mg/kg, route oral; conditions: in vivo; how it was run: as §1

SMILES | Rectal temperature (Mus musculus [2]) [°C] | Min effective dose (Mus musculus [4]) | also measured
CN(C)CCC=C1c2ccccc2CCc2ccccc21 [AMITRIPTYLINE] | – | – | Lethality (Mus musculus [1]): 37%
Cc1cc2c(cc1Cl)N(C(=O)CN1CCN(C)CC1)c1ccccc1N(C)S2(=O)=O | 32.5 | – | –
CN(C)CC(=O)N1c2ccccc2N(C)S(=O)(=O)c2ccc(C(F)(F)F)cc21 | 34.8 | – | –
CN(C)C(=O)N1c2ccccc2N(C)S(=O)(=O)c2ccccc21 | 33.7 | – | –
CN1c2ccccc2N(C(=O)CN)c2ccccc2S1(=O)=O | 36.1 | – | –
CN1c2ccccc2N(C(=O)CN2CCOCC2)c2ccccc2S1(=O)=O | 33.9 | – | –
CCN1c2ccccc2N(C(=O)CN(C)C)c2ccccc2S1(=O)=O | 35.1 | – | –
CN(C)CC(=O)N1c2ccccc2N(C)S(=O)(=O)c2cc(Cl)ccc21 | 37.7 | >100 | ED50 (Mus musculus [3]): 54.5 mg/kg
Cc1cc2c(cc1Cl)N(C(=O)CNC(C)C)c1ccccc1N(C)S2(=O)=O | 33.1 | – | –
CN1CCN(CC(=O)N2c3ccccc3N(C)S(=O)(=O)c3ccccc32)CC1 | 34.4 | – | –
Cc1cc2c(cc1Cl)N(C(=O)CN1CCN(c3ccccc3)CC1)c1ccccc1N(C)S2(=O)=O | 34.5 | – | –
CN(C)CCCN1c2ccccc2CCc2ccccc21 [IMIPRAMINE] | – | 4 | ED50 (Mus musculus [3]): 3.7 mg/kg
CN(C)CCC(=O)N1c2ccccc2N(C)S(=O)(=O)c2ccccc21 | 36.5 | >100 | LD50 at 336 h [5]: 521 mg/kg; ED50 (Mus musculus [3]): 23.1 mg/kg
CN1c2ccccc2N(C(=O)CNC(C)(C)C)c2ccccc2S1(=O)=O | 32.2 | – | –
CN(C)CC(=O)N1c2ccc(Cl)cc2N(C)S(=O)(=O)c2ccccc21 | 39.5 | >100 | LD50 at 336 h [5]: 1420 mg/kg; ED50 (Mus musculus [3]): 23.5 mg/kg
CN(C)CC(=O)N1c2cc(Cl)ccc2N(C)S(=O)(=O)c2ccccc21 | 37.4 | >100 | ED50 (Mus musculus [3]): 50.6 mg/kg
COc1ccc2c(c1)N(C(=O)CN(C)C)c1ccccc1N(C)S2(=O)=O | 33.6 | – | –

SMILES | Rectal temperature (Mus musculus [2]) [°C] | Min effective dose (Mus musculus [4]) | also measured
CN(C)CC(=O)N1c2ccccc2N(C)S(=O)(=O)c2ccc(Cl)cc21 | 35.4 | – | –
CN(C)CCCN1c2ccccc2N(C)S(=O)(=O)c2ccccc21 | – | >100 | LD50 at 336 h [5]: 655 mg/kg; ED50 (Mus musculus [3]): 4.9 mg/kg
CN(C)CC(=O)N1c2ccccc2N(C)S(=O)(=O)c2ccccc21 | 38.7 | 25 | LD50 at 336 h [5]: 1920 mg/kg; Lethality (Mus musculus [6]): 95%; Lethality (Mus musculus [7]): 95%; Lethality (Mus musculus [8]): 90%
Cc1ccc2c(c1)N(C(=O)CN(C)C)c1ccccc1S(=O)(=O)N2C | 38.8 | 100 | LD50 at 336 h [5]: 1730 mg/kg; ED50 (Mus musculus [3]): 14.4 mg/kg
CN1c2ccccc2N(C(=O)CN2CCCC2)c2ccccc2S1(=O)=O | 34.2 | – | –
CNCC(=O)N1c2ccccc2N(C)S(=O)(=O)c2ccccc21 | 38.2 | 100 | LD50 at 336 h [5]: 789 mg/kg; ED50 (Mus musculus [3]): 12 mg/kg
CN1c2ccccc2N(C(N)=O)c2ccccc2S1(=O)=O | 33.8 | – | –
CN(C)CCN1c2ccccc2N(C)S(=O)(=O)c2ccccc21 | – | 100 | LD50 at 336 h [5]: 468 mg/kg; ED50 (Mus musculus [3]): > 100 mg/kg
CC(C)NCC(=O)N1c2ccccc2N(C)S(=O)(=O)c2ccccc21 | 34.1 | – | –
CCN(CC)CC(=O)N1c2ccccc2N(C)S(=O)(=O)c2ccccc21 | 37.4 | >100 | LD50 at 336 h [5]: > 2000 mg/kg; ED50 (Mus musculus [3]): 23 mg/kg
CC1CCN(CC(=O)N2c3ccccc3N(C)S(=O)(=O)c3ccccc32)CC1 | 33.2 | – | –
CN1c2ccccc2N(C(=O)CN2CCN(CCO)CC2)c2ccccc2S1(=O)=O | 34.4 | – | –
CCCN1c2ccccc2N(C(=O)CN(C)C)c2ccccc2S1(=O)=O | 35.8 | – | –
Cc1ccc2c(c1)N(C(=O)CN(C)C)c1ccccc1N(C)S2(=O)=O | 35.2 | – | –
Cc1cc2c(cc1Cl)N(C(=O)CN(C)C)c1ccccc1N(C)S2(=O)=O | 35.8 | – | –
Cc1cc2c(cc1Cl)N(C(=O)CN1CCN(CCO)CC1)c1ccccc1N(C)S2(=O)=O | 34.1 | – | –
Cc1cc2c(cc1Cl)N(C(=O)CN1CCN(c3ncccn3)CC1)c1ccccc1N(C)S2(=O)=O | 32.7 | – | –
